Source: PubChem
Hits are enriched below; roughly 5.9% of the tested compounds scored in any of these assays.
Pf Dd2 growth = inhibitors of Plasmodium falciparum Dd2 growth | AID 1159554 | 94,000 compounds, 2.3% hits | activity change, % at 10 µM | P. falciparum Dd2 growth, SYBR Green, 72 h; hits give low values; in the data active means activity change below about -80%; inconclusive means no clear call, values can overlap the other calls
T cruzi growth-1 = inhibitors of T. cruzi proliferation. inhibition, % at 8.34 µM. T. cruzi beta-gal in NIH3T3, GalScreen luminescence, 90 h. 77,000 compounds, 5.9% hits. AID 624255;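 active means mean inhibition above about 93%, with at least 55% of replicates each passing it, limit read from the data, passing the limit was not always enough; inconclusive means only one of those two conditions holds; inactive means neither condition holds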
IDH1 mut inh = blocks human IDH1 R132H reductase activity; 70,000 compounds, 0.18% hits; inhibition, % at 10 µM; diaphorase/resazurin fluorescence, 60 min; in the data active means inhibition above about 34%; inconclusive means no clear call, values can overlap the other calls; inactive means below about 11%
Target sequence (O75874 whole entry R132H): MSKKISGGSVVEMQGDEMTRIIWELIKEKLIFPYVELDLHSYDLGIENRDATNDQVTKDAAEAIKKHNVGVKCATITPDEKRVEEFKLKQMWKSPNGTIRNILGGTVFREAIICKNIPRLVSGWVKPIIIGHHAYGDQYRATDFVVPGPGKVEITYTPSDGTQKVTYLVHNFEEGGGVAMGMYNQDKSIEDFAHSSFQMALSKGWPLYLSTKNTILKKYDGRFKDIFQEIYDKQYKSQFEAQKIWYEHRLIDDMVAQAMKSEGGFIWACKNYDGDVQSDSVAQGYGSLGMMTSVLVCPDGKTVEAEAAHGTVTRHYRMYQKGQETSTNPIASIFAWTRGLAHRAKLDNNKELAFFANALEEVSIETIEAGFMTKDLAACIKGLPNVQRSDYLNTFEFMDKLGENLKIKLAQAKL
GASC1 inh = blocks human GASC-1 (KDM4C) demethylase activity | inhibition, % at 12.5 µM | 96,000 compounds, 0.15% hits | AID 720574 | GST-KDM4C 2-372, H3K9me3 peptide, LANCE TR-FRET;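 active means mean replicate inhibition above about 25%, with at least 55% of replicates also reaching it, limit read from the data, passing the limit was not always enough; inconclusive means only one of those two conditions met; inactive means neither condition met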
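reagent = H3K9me3 peptide substrate, Fe(II), 2-oxoglutarate | system = GST-tagged GASC-1 (JMJD2C) catalytic fragment, aa 2-372 | amount = enzyme final amount 10 nM | read-out = Fall in 671/618 emission ratio as inhibition | medium = HEPES buffer, pH 7.5, plus ascorbate | schedule = 30 min reaction, 60 min detection, RT | measured by = LANCE TR-FRET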
T cruzi growth-2 = inhibitors of T. cruzi proliferation | shares compounds with T cruzi growth-1 | T. cruzi beta-gal in NIH3T3, GalScreen luminescence, 90 h | inhibition, % at 8.35 µM | 5,600 compounds, 72% hits | AID 651739;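 active means mean replicate inhibition above about 95% and at least 55% of replicates individually reaching it, limit read from the data; inconclusive means only one of the two criteria is met; inactive means neither criterion is met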
T cruzi growth-3 = blocks T. cruzi growth in NIH3T3 host cells; 5,600 compounds, 21% hits; shares compounds with T cruzi growth-1; inhibition, % at 2.09 µM; T. cruzi beta-gal in NIH3T3, GalScreen luminescence, 90 h;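 active means mean inhibition above about 95%, with at least 55% of replicates also reaching it, limit read from the data; inconclusive means meets just one of the two conditions; inactive means meets neither condition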
3T3 cytotox = kills mouse NIH/3T3 fibroblasts. shares compounds with T cruzi growth-1. NIH/3T3 viability, CellTiter-Glo ATP luminescence, 90 h. cytotoxicity (signal decrease), % at 8.35 µM. 5,600 compounds, 14% hits;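 active means mean signal decrease across replicates above about 35% based on untreated-well scatter, with enough replicates individually passing, limit read from the data; inconclusive means no rule stated though some were filed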
NIH3T3 tox 2 = cytotoxicity in mouse NIH/3T3 fibroblasts | shares compounds with T cruzi growth-1 | NIH/3T3 viability, CellTiter-Glo ATP luminescence, 90 h | inhibition, % at 24.9 µM | 5,600 compounds, 56% hits | AID 651744;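 active means mean loss of cell viability signal at or above a set limit, and enough replicates individually reaching it; inconclusive means meets only the mean limit or only the replicate share; inactive means meets neither condition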
Numbers stand for hits; - = inactive; ? = inconclusive; . = no result given; ! = not active in a repeat.

SMILES | Pf Dd2 growth | T cruzi growth-1 | IDH1 mut inh | GASC1 inh | T cruzi growth-2 | T cruzi growth-3 | 3T3 cytotox | NIH3T3 tox 2
O=C(C[C@H]1CC[C@@H](NS(=O)(=O)c2ccc(F)cc2)[C@@H](CO)O1)N1CCc2ccccc2C1 | - | - | - | - | . | . | . | .
CN(C)C(=O)c1cccc(-c2ccc3c(c2)[C@@H]2[C@@H](CCN2C(=O)c2cnccn2)[C@H](CO)N3)c1 | - | 105.0 | . | - | 97.4 | - | - | -
O=C(NCC(F)(F)F)[C@H]1[C@H](CO)[C@H]2Cn3c(cccc3=O)[C@@H]1N2C(=O)C1CCC1 | - | - | . | - | . | . | . | .
C[C@H]1CN([C@@H](C)CO)S(=O)(=O)c2ccc(C#CC3CCCC3)cc2O[C@@H]1CN(C)C(=O)Cc1ccncc1 | - | 121.9 | . | - | 104.6 | - | - | 100.8
N#Cc1cccc(NC(=O)CCCN2C(=O)c3ccccc3C2=O)c1 | . | . | - | . | . | . | . | .
CCCCC[C@@H](O)CC(=O)CCc1ccc(O)c(OC)c1 | . | . | - | . | . | . | . | .
O=C(C[C@@H]1CC[C@H]2[C@@H](COC[C@H](O)CN2C(=O)Nc2ccc(Cl)cc2)O1)NCCc1ccncc1 | - | 128.5 | . | - | - | - | - | -
COCCSc1nnc(NC(=O)c2sc3ccccc3c2Cl)s1 | . | . | - | . | . | . | . | .
O=C(c1ccc(F)cc1)N1CCCCN2[C@H](C1)[C@H](c1ccc(-c3ccc(F)cc3)cc1)[C@@H]2CO | - | - | . | . | . | . | . | .
COc1ccc(NC(=O)Nc2ccc3c(c2)C(=O)N([C@H](C)CO)C[C@H](C)[C@H](CN(C)Cc2ccccc2)OCCCC[C@H](C)O3)cc1 | - | - | . | - | . | . | . | .
C[C@@H]1CN([C@H](C)CO)C(=O)c2cc(N(C)C)ccc2O[C@@H](C)CCCCO[C@H]1CN(C)S(C)(=O)=O | - | - | . | - | . | . | . | .
C[C@@H]1CCCCO[C@H](CN(C)S(=O)(=O)c2ccc(F)cc2)[C@H](C)CN([C@@H](C)CO)C(=O)c2cc(NC(=O)c3ccccc3)ccc2O1 | - | . | . | - | . | . | . | .
O=C(C[C@H]1CC[C@H]2[C@@H](COC[C@H](O)CN2C(=O)Nc2ccc(Cl)cc2)O1)NCCc1ccncc1 | - | - | . | - | . | . | . | .
C[C@H]1CCCCO[C@H](CN(C)C(=O)Nc2ccc(C(F)(F)F)cc2)[C@@H](C)CN([C@@H](C)CO)C(=O)c2cc(NS(C)(=O)=O)ccc2O1 | - | 97 | - | - | 113 | - | - | 51
OC[C@H]1[C@@H](c2ccc(C#Cc3ccccc3F)cc2)[C@@H]2CN(CC3CCOCC3)CCCCN12 | - | - | . | - | . | . | . | .
CC(C)Cc1cnc(CCC(N)=O)c(=O)[nH]1 | . | . | - | . | . | . | . | .
CCC(=O)N1CCC2(CC1)CN(C(C)=O)[C@@H](CO)c1[nH]c3cc(OC)ccc3c12 | - | . | . | - | . | . | . | .
Cc1ccc(C2C(C(=O)c3sc(-c4ccccc4)nc3C)C(=O)C(=O)N2CCN(C)C)o1 (stereo unspecified) | . | . | - | . | . | . | . | .
Cc1ccccc1NC(=O)CSC1CC(=O)N(c2ccc(F)cc2)C1=O (stereo unspecified) | . | . | - | . | . | . | . | .
N#C[C@H]1[C@@H](c2ccc(C#CC3CCCCC3)cc2)[C@H](CO)N1C(=O)Nc1ccc(F)cc1 | - | . | . | - | . | . | . | .
COc1ccc(C#Cc2cnc3c(c2)C(=O)N([C@@H](C)CO)C[C@@H](C)[C@H](CN(C)CC2CCCC2)O3)cc1 | - | 111.4 | - | . | 99.1 | - | 117.7 | 103.6
CC(C)CC#Cc1ccc2c(c1)O[C@@H](CN(C)S(=O)(=O)c1ccc(F)cc1)[C@@H](C)CN([C@@H](C)CO)S2(=O)=O | - | . | - | - | . | . | . | .
C[C@@H]1CN([C@@H](C)CO)C(=O)c2cc(C#Cc3ccccn3)cnc2O[C@H]1CN(C)Cc1ccccc1 | - | 127.6 | - | - | 105.0 | - | - | -
CCCC#Cc1ccc2c(c1)O[C@H](CN(C)Cc1cncnc1)[C@@H](C)CN([C@H](C)CO)S2(=O)=O | - | - | - | - | . | . | . | .
C[C@@H]1CCCCO[C@@H](CN(C)C(=O)Nc2cccc3ccccc23)[C@@H](C)CN([C@@H](C)CO)C(=O)c2cc(NS(=O)(=O)c3ccc(Cl)cc3)ccc2O1 | - | 99 | . | - | 103 | - | - | -
SMILES | Pf Dd2 growth | T cruzi growth-1 | IDH1 mut inh | GASC1 inh | T cruzi growth-2 | T cruzi growth-3 | 3T3 cytotox | NIH3T3 tox 2
Cc1ccc(NC(=O)CSc2nnc(-c3ccc([N+](=O)[O-])cc3)n2-c2ccccc2)cc1C | . | . | - | . | . | . | . | .
CN(C)c1ccc2c(c1)[C@@H]1C[C@H](CC(=O)O)O[C@@H](CO)[C@@H]1O2 | - | - | - | - | . | . | . | .
C[C@@H]1CCCCO[C@H](CN(C)S(=O)(=O)c2cccs2)[C@H](C)CN([C@@H](C)CO)C(=O)c2cc(NC(=O)Nc3ccccc3)ccc2O1 | . | 99 | . | - | 101 | - | - | 30
O=C(Nc1ccccc1)N1CCCCN2[C@@H](CO)[C@@H](c3ccc(C#Cc4ccccn4)cc3)[C@@H]2C1 | - | 100.8 | . | - | 110.2 | 104.6 | - | -
COc1ccc(NC(=O)N(C)C[C@@H]2Oc3cc(-c4ccc(C)cc4)ccc3S(=O)(=O)N([C@H](C)CO)C[C@H]2C)cc1 | -89.2 | 108.0 | - | - | 105.5 | - | - | 25.6
COc1cccc(NC(=O)N(C)C[C@H]2Oc3cc(C#Cc4ccncc4)ccc3S(=O)(=O)N([C@H](C)CO)C[C@@H]2C)c1 | - | - | - | - | . | . | . | .
C[C@H]1CCCCO[C@H](CN(C)C(=O)Nc2ccc(F)cc2)[C@@H](C)CN([C@@H](C)CO)C(=O)c2cc(NC(=O)Cc3ccccc3)ccc2O1 | - | 105 | . | - | 109 | - | - | -
O=C1C(=O)N(CC2CCCO2)C(c2cccc(Oc3ccccc3)c2)C1C(=O)c1ccco1 (stereo unspecified) | . | . | - | . | . | . | . | .
CNC[C@@H]1Oc2cc(C#Cc3cccc(OC)c3)ccc2S(=O)(=O)N([C@@H](C)CO)C[C@@H]1C | - | . | - | - | . | . | . | .
C[C@@H]1CCCCO[C@H](CN(C)S(=O)(=O)c2cccs2)[C@H](C)CN([C@H](C)CO)C(=O)c2cc(NC(=O)Nc3ccccc3)ccc2O1 | . | 108 | - | - | 107 | - | - | -
O=C(C1CCCC1)N1CCCCN2[C@H](CO)[C@H](c3ccc(C#CC4(O)CCCC4)cc3)[C@@H]2C1 | - | 102.6 | . | . | 98.5 | - | - | -
C[C@H]1CN([C@@H](C)CO)S(=O)(=O)c2ccc(C#CCN(C)C)cc2O[C@@H]1CN(C)C(=O)c1ccccc1F | - | 99 | - | - | 105 | - | - | -
